Calls of active or inactive are those of the source.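 The calls were made as follows, unless noted: active = inhibition at or above 50% at 10 µM; inactive = inhibition below 50%.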
Columns and labels:
[1] = inhibitors of TNFa-induced NFkB p65 translocation, primary screen, imaging, HUVEC, MLSMR starter and 10KST1 sets (AID 438;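 active = inhibition above 20% together with a positive visual image hit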;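 also: compound added about 3h40 before a 20 min TNFalpha stimulation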;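 as to inhibition: signal is the nuclear over cytoplasmic p65 intensity ratio per well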); conditions: HUVEC TNFa-induced p65 nuclear translocation; cell count: measured here: nuclei count (cytotoxicity indicator), at 2.08 µM; inhibition: at 2 µM, stronger effect = higher value, 0% TNFa-plus-vehicle, 100% no-TNFa wells
[2] = reduction of polyQ htt aggregates in cells – imaging, exon1htt(103Q)mCFP cells, high-content imaging, primary screen (AID 483;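 active = visual image review flags a hit and inhibition of aggregation exceeds 20%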;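 also: compound exposure lasted 3 days before fixation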;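 as to nuclei count: percent of the per-plate median nuclei count of sample wells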); conditions: exon1htt(103Q)mCFP cell line, aggregate imaging, at 2 µM; inhibition of aggregation: stronger effect = higher value; nuclei count: measured here: cell count, toxicity
[3] = endothelial E-selectin expression blockers – imaging, HUVEC, immunofluorescence, MLSMR starter and 10KST1 sets, primary screen (AID 487;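 active = visually confirmed hit in the image check and inhibition above 20%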;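 as to inhibition: signal is fraction of cell area covered by stained E-selectin grains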;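 as to nuclei count: 100% = median nuclei count of all wells on the same plate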); conditions: HUVEC TNFalpha-induced E-selectin immunofluorescence imaging, at 2 µM; inhibition: stronger effect = higher value; nuclei count: measured here: cell number, toxicity
[4] = biological target: Voltage-gated potassium channel subunit beta-2 (Rattus norvegicus) (UniProt P62483); assay: inhibitors of rat Kvbeta2 reductase activity – biochemical, NADPH fluorescence, primary screen (AID 622;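 active = fluorescence slope higher than the sample average by over 3 SD, cut at about -0.22 in these data, passing the limit was not always enough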;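 also: slope of raw intensity against log time taken from 70 to 1610 s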); conditions: recombinant KvBeta, 4-cyanobenzaldehyde reduction, at 10 µM, stronger effect = higher value
[5] = biological target: Voltage-gated potassium channel subunit beta-2 (Rattus norvegicus) (UniProt P62483); assay: enhancers of rat Kvbeta2 NADPH turnover – biochemical, NADPH fluorescence, primary screen (AID 623;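 active = NADPH fluorescence slope more negative than the mean of all samples by about 3 SD, 99.7% confidence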;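 also: fluorescence intensity change per second fitted from 20 to 320 s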); conditions: Recombinant KvBeta, NADPH fluorescence decrease slope, 10 min; at 10 µM; stronger effect = lower value
[6] = biological target: Alpha-2C adrenergic receptor (Homo sapiens) (UniProt P18825); assay: compounds altering alpha2C-coupled GIRK flux – cell-based, HEK293 alpha2C/GIRK1/2, thallium flux, primary screen (AID 624;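 active = fluorescence slope after compound addition differing from the mean of all screened samples at 99.7% confidence, in either direction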;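 also: slope of fluorescence ratio to pre-addition baseline per second over 15 to 24 s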); conditions: thallium flux BTC fluorescence, at 10 µM, actives lie on both sides
[7] = inhibitors of larval lipid processing in zebrafish, primary screen, whole organism, PED6 fluorescence, gall bladder and intestine (AID 686;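 active = a full or partial loss of lipid-probe fluorescence in the fish gall bladder, intestine or both, judged by eye; inactive = no fluorescence loss, or compound toxic to the fish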;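 also: larvae 5 to 7 days old with five fish per well; signal comes from phospholipase A2 cleavage of quenched PED6 carried via bile; overnight exposure to compound and PED6 before scoring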); conditions: Zebrafish larvae PED6 lipid processing, fluorescence scoring; screened at 20 µM (by protocol)
In short: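 System: live zebrafish larvae aged 5-7 days, whole organism; measure: graded gall bladder and intestinal fluorescence inhibition per well; incubation: overnight exposure; reagent: ingested quenched lipid PED6 at 100 nM; signal: By-eye fluorescence microscopy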

[8] = blockers of RIG-like receptor reporter activation – cell-based, Sendai virus stimulus, luciferase, 10K MLSCN set, TLR/RLR signaling modifier project, primary screen (AID 602276); conditions: HEK293 RL24 IRF3 luciferase reporter, at 10 µM, stronger effect = higher value;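 also: firefly luciferase from ISG56 promoter only with Renilla not read in this screen; 0% = Sendai virus plus DMSO and 100% = medium plus DMSO without virus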
[9] = TLR3 IRF3 reporter activation blockers – cell-based, poly I:C stimulus, luciferase, 10K MLSCN set, primary screen (AID 602277;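 active = inhibition of the reporter signal at or above 50%; inactive = inhibition below 50%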); conditions: HEK293-TLR3 RL24 IRF3 luciferase reporter, at 10 µM, stronger effect = higher value

Chain of Voltage-gated potassium channel subunit beta-2 (Rattus norvegicus) (P62483 whole entry, looked up): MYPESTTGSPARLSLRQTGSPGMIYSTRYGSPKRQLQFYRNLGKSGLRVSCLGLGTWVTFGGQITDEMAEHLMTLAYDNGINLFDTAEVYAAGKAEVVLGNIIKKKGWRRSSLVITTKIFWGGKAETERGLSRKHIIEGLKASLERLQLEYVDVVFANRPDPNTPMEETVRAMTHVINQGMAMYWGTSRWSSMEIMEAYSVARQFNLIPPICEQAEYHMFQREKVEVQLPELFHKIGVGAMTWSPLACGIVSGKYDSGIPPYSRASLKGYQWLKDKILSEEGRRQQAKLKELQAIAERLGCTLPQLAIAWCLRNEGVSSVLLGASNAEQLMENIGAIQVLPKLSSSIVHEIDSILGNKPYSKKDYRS
Chain of Alpha-2C adrenergic receptor (Homo sapiens) (P18825 whole entry, looked up): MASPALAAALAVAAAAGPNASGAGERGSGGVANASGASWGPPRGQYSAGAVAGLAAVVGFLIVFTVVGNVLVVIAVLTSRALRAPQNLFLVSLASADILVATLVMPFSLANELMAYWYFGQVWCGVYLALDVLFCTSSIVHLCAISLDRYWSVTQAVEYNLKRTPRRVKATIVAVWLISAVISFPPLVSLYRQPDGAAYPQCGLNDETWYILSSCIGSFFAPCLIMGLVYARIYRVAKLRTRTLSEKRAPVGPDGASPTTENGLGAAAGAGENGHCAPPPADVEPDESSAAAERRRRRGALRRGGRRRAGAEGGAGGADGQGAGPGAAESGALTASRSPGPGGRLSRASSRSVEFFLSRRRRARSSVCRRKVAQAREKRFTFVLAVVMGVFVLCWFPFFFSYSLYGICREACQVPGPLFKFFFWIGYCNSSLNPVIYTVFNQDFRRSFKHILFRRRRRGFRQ

CN(CC(=O)Nc1cccnc1)S(=O)(=O)c1cc(Cl)ccc1Cl
448: cell count [1]
101%: nuclei count [2]
inactive: inhibition [1] 12.5% | inhibition of aggregation [2] -7.7% | inhibition [3] -44.8% | fluorescence slope [4] -0.468 | NADPH fluorescence slope [5] -1.6e-06 | slope [6] 0.00566 | outcome [7] | inhibition [8] -8.87% | inhibition [9] -13.1%
98.2%: nuclei count [3]

COc1ccc(C2C(C(=O)c3sc(C)nc3C)=C(O)C(=O)N2CCN(C)C)cc1 (stereo not given)
123%: nuclei count [3]
110%: nuclei count [2]
inactive: inhibition [1] 13.4% | inhibition of aggregation [2] 6.9% | inhibition [3] -15.4% | fluorescence slope [4] -0.335 | NADPH fluorescence slope [5] -6.7e-05 | slope [6] 0.00568 | outcome [7] | inhibition [8] 10.9% | inhibition [9] 9.69%
560: cell count [1]

CCCNC(=O)c1cc(S(=O)(=O)N2CCc3ccccc32)ccc1F
inactive: inhibition [1] -17.2% | inhibition of aggregation [2] 14.3% | inhibition [3] -32.7% | fluorescence slope [4] -0.412 | NADPH fluorescence slope [5] -7.4e-05 | slope [6] 0.00573 | outcome [7] | inhibition [8] 8.07% | inhibition [9] 0.176%
104%: nuclei count [3]
503: cell count [1]
74.6%: nuclei count [2]

COCCCN1C(=O)C(=O)/C(=C(/O)c2ccc(OC)cc2)C1c1ccc(O)c(OC)c1 (stereo not given)
101%: nuclei count [2]
inactive: inhibition [1] -14.9% | inhibition of aggregation [2] -10% | inhibition [3] 25.3% | fluorescence slope [4] -0.39 | NADPH fluorescence slope [5] -2.6e-05 | slope [6] 0.00521 | outcome [7] | inhibition [8] 4.25% | inhibition [9] -6.14%
98.6%: nuclei count [3]
499: cell count [1]

Cc1ccc2nc(/C(C#N)=N/O)[nH]c2c1
inactive: inhibition [1] -1.7% | inhibition of aggregation [2] -7.3% | inhibition [3] -34.1% | fluorescence slope [4] -0.376 | NADPH fluorescence slope [5] -8.1e-05 | slope [6] 0.00426 | outcome [7] | inhibition [8] 6.84% | inhibition [9] 6.68%
627: cell count [1]
112%: nuclei count [2]
119%: nuclei count [3]

CCn1cnc2sc(C(=O)Nc3ccc4c(c3)OCO4)c(C)c2c1=O
473: cell count [1]
90.6%: nuclei count [3]
inactive: inhibition [1] -14.7% | inhibition of aggregation [2] 7.4% | inhibition [3] -47.6% | fluorescence slope [4] -0.361 | NADPH fluorescence slope [5] -7e-05 | slope [6] 0.00678 | outcome [7] | inhibition [8] -47.3% | inhibition [9] -111%
102%: nuclei count [2]

Cc1cccc(N(CC(=O)N2CCCC2)S(=O)(=O)c2ccccc2)c1C
98.1%: nuclei count [3]
288: cell count [1]
87.6%: nuclei count [2]
inactive: inhibition [1] -2.3% | inhibition of aggregation [2] 23.9% | inhibition [3] -156% | fluorescence slope [4] -0.423 | NADPH fluorescence slope [5] -4.5e-05 | slope [6] 0.00511 | outcome [7] | inhibition [8] -11.4% | inhibition [9] -6.79%

Cc1ccc(S(=O)(=O)N(CC(=O)N2CCC(C(N)=O)CC2)Cc2ccc(F)cc2)cc1
91.9%: nuclei count [2]
110%: nuclei count [3]
inactive: inhibition [1] 3.5% | inhibition of aggregation [2] -8.5% | inhibition [3] 34.4% | fluorescence slope [4] -0.361 | NADPH fluorescence slope [5] -6.9e-05 | slope [6] 0.00526 | outcome [7] | inhibition [8] 10.4% | inhibition [9] 15.9%
473: cell count [1]

Cc1cc(C(=O)COC(=O)CCc2nc3ccccc3s2)c(C)n1C
inactive: inhibition [1] -10.5% | inhibition of aggregation [2] 14.2% | inhibition [3] -16% | fluorescence slope [4] -0.454 | NADPH fluorescence slope [5] -3.3e-05 | slope [6] 0.00538 | outcome [7] | inhibition [8] 16.3% | inhibition [9] 7.6%
96%: nuclei count [3]
170: cell count [1]
108%: nuclei count [2]

Cc1nc(-c2ccccc2)sc1C(N)=O
424: cell count [1]
inactive: inhibition [1] 4.7% | inhibition of aggregation [2] 25.4% | inhibition [3] -40.1% | fluorescence slope [4] -0.524 | NADPH fluorescence slope [5] 1.6e-05 | slope [6] 0.0052 | outcome [7] | inhibition [8] -21.5% | inhibition [9] -49.1%
117%: nuclei count [3]
104%: nuclei count [2]
